Experimental data: ChEMBL document CHEMBL4350999, “Enhanced tumor retention of NTSR1-targeted agents by employing a hydrophilic cysteine cathepsin inhibitor” (Eur J Med Chem, 2019)
Activity calls are given as the source filed them. The rule behind the calls is not given here.

Legend:
[1] = Drug uptake in heart of SCID mouse xenografted with human HT-29 cells at 0.37 MBq/mouse, iv measured at 4 hrs using 177Lu labelled compound by gamma counter analysis; format: ADME, organism-based; details: in vivo
In short: (§1)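 Female SCID mice (5 weeks) bore s.c. flank xenografts of HT-29 cells (5 × 10^6 in Matrigel), used at about 80 mm3 (two weeks) and randomized. Each mouse received 10 μCi (0.37 MBq) of HPLC-purified 177Lu-conjugate via tail vein. Tissues were excised, weighed and gamma-counted, expressed as %ID/g; mean ± SD, n = 5.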

[2] = Drug uptake in liver of SCID mouse xenografted with human HT-29 cells at 0.37 MBq/mouse, iv measured at 4 hrs using 177Lu labelled compound by gamma counter analysis; format: ADME, organism-based; details: in vivo; in short: as §1
[3] = Drug uptake in pancreas of SCID mouse xenografted with human HT-29 cells at 0.37 MBq/mouse, iv measured at 4 hrs using 177Lu labelled compound by gamma counter analysis; format: ADME, organism-based; details: in vivo; in short: as §1
[4] = Drug uptake in small intestine of SCID mouse xenografted with human HT-29 cells at 0.37 MBq/mouse, iv measured at 4 hrs using 177Lu labelled compound by gamma counter analysis; format: ADME, organism-based; details: in vivo; in short: as §1
[5] = Drug uptake in muscle of SCID mouse xenografted with human HT-29 cells at 0.37 MBq/mouse, iv measured at 4 hrs using 177Lu labelled compound by gamma counter analysis; format: ADME, organism-based, Muscle tissue; details: in vivo; in short: as §1
[6] = Drug uptake in pancreas of SCID mouse xenografted with human HT-29 cells at 0.37 MBq/mouse, iv measured at 24 hrs using 177Lu labelled compound by gamma counter analysis; format: ADME, organism-based; details: in vivo; in short: as §1
[7] = Drug uptake in liver of SCID mouse xenografted with human HT-29 cells at 0.37 MBq/mouse, iv measured at 24 hrs using 177Lu labelled compound by gamma counter analysis; format: ADME, organism-based; details: in vivo; in short: as §1
[8] = Drug uptake in SCID mouse xenografted with human HT-29 cells assessed as tumour retention at 0.37 MBq/mouse, iv measured at 24 hrs using 177Lu labelled compound by gamma counter analysis; format: ADME, organism-based; details: in vivo
In short: (§2)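 Female SCID mice bearing s.c. flank HT-29 xenografts (5 × 10^6 cells in Matrigel, ~80 mm3). Given 10 μCi (0.37 MBq) 177Lu conjugate i.v. by tail vein; groups sacrificed at 4, 24, 72 h. Tissues weighed and gamma-counted as %ID/g, excretion as %ID; n = 5, mean ± SD. Blocking arms: colchicine 1 mg/kg i.p. beforehand, or D-lysine 40 mg/kg co-injected.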

[9] = Drug uptake in SCID mouse xenografted with human HT-29 cells assessed as tumour retention level at 0.37 MBq/mouse, iv measured at 4 hrs using 177Lu labelled compound by gamma counter analysis; format: ADME, organism-based; details: in vivo; in short: as §2
[10] = Drug uptake in spleen of SCID mouse xenografted with human HT-29 cells at 0.37 MBq/mouse, iv measured at 24 hrs using 177Lu labelled compound by gamma counter analysis; format: ADME, organism-based; details: in vivo
In short: (§3)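 Female SCID mice (5 weeks old) received s.c. flank HT-29 cells (5 × 10^6 in Matrigel). At ~80 mm3, two weeks later, mice were randomized and given 10 μCi (0.37 MBq) of purified 177Lu conjugate i.v. by tail vein. Mice were killed at 4, 24 or 72 h. Tissues were weighed and gamma counted as %ID/g, mean ± SD, n = 5. Tumor-to-tissue ratios were calculated.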

[11] = Drug uptake in small intestine of SCID mouse xenografted with human HT-29 cells at 0.37 MBq/mouse, iv measured at 24 hrs using 177Lu labelled compound by gamma counter analysis; format: ADME, organism-based; details: in vivo; in short: as §1
[12] = Drug uptake in large intestine of SCID mouse xenografted with human HT-29 cells at 0.37 MBq/mouse, iv measured at 24 hrs using 177Lu labelled compound by gamma counter analysis; format: ADME, organism-based; details: in vivo; in short: as §1
[13] = Drug uptake in kidney of SCID mouse xenografted with human HT-29 cells at 0.37 MBq/mouse, iv measured at 24 hrs using 177Lu labelled compound by gamma counter analysis; format: ADME, organism-based; details: in vivo; in short: as §1
[14] = Drug uptake in bone of SCID mouse xenografted with human HT-29 cells at 0.37 MBq/mouse, iv measured at 24 hrs using 177Lu labelled compound by gamma counter analysis; format: ADME, organism-based, Bone element; details: in vivo; in short: as §2
[15] = Drug uptake in stomach of SCID mouse xenografted with human HT-29 cells at 0.37 MBq/mouse, iv measured at 72 hrs using 177Lu labelled compound by gamma counter analysis; format: ADME, organism-based; details: in vivo; in short: as §3
[16] = Drug uptake in bone of SCID mouse xenografted with human HT-29 cells at 0.37 MBq/mouse, iv measured at 72 hrs using 177Lu labelled compound by gamma counter analysis; format: ADME, organism-based, Bone element; details: in vivo; in short: as §1
[17] = 1-Octanol-PBS buffer distribution coefficient, log D of natEu labelled compound at pH 7.4 by time resolved fluorescence analysis; format: physicochemical
In short: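 natEu-labelled conjugate (300 μg) in 0.2 mL PBS pH 7.4 partitioned against 0.2 mL 1-octanol; 100 μL aliquots from each layer dried under vacuum and taken up in water. Time-resolved fluorescence read at 590 nm with 380 nm excitation, and LogD7.4 calculated from the two layers.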

[18] = Ratio of drug uptake in SCID mouse xenograted with human HT-29 cells assessed as tumour retention to drug uptake in liver of SCID mouse xenografted with human HT-29 cells measured after 4 hrs using 177Lu labelled compound; format: ADME, tissue-based, Tumor/Liver; in short: as §3
[19] = Ratio of drug uptake in SCID mouse xenograted with human HT-29 cells assessed as tumour retention to drug uptake in pancreas of SCID mouse xenografted with human HT-29 cells measured after 24 hrs using 177Lu labelled compound; format: ADME, tissue-based, Tumor/Pancreas; in short: as §3
[20] = Ratio of drug uptake in SCID mouse xenograted with human HT-29 cells assessed as tumour retention to drug uptake in kidney of SCID mouse xenografted with human HT-29 cells measured after 72 hrs using 177Lu labelled compound; format: ADME, tissue-based, Tumor/Kidney; in short: as §3
[21] = Drug uptake in membrane of human HT-29 cells measured after 240 mins using 177Lu labelled compound by gamma counter method relative to control; format: ADME, cell-based; details: ht-29, 4 h
In short: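 HT-29 cells (~1 × 10^6 in 1 mL medium) were incubated with 177Lu-conjugate (100,000 cpm) at 37 °C and sampled at 15–240 min. After medium washes, surface-bound activity was stripped with pH 2.8 glycine-HCl/NaCl buffer, and the internalized fraction was taken from the 1% SDS lysate. Fractions were gamma-counted as % of total added activity; mean ± SD, n = 3.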

Cathepsin B = Cathepsin B (Homo sapiens, UniProt P07858); assay: Binding affinity to cathepsin B in human HT-29 cells assessed as intracellular adduct formation at 0.74 MBq incubated for 4 hrs using 177Lu labelled compound by SDS-PAGE analysis; format: cell-based; design: dose or concentration left out as unconfirmed
In short: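 HT-29 cells (1 × 10^6/well) incubated 4 h at 37 °C with 177Lu conjugate (20 μCi, 0.74 MBq) in 1 mL medium, with or without E-64 (10 μM) or NTSR1 peptide N1 (20 μM). Cells washed and refed; at set times cells pooled, RIPA-lysed with protease inhibitor. Lysates heated 85 °C 2 min, run on 16% tris-glycine SDS-PAGE, and phosphor autoradiography taken after 72 h exposure.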

Row | SMILES | Drug uptake [1] | Drug uptake [2] | Drug uptake [3] | Drug uptake [4] | Drug uptake [5] | Drug uptake [6] | Drug uptake [7] | Drug uptake [8] | Drug uptake [9] | Drug uptake [10] | Drug uptake [11] | Drug uptake [12] | Drug uptake [13] | Drug uptake [14] | Drug uptake [15] | Drug uptake [16] | logD [17] | Ratio [18] | Ratio [19] | Drug uptake [21] | further results
1 | Cc1cc(C)c(C(=O)OCC(=O)[C@H](CCCCNC(=O)CNC(=O)[C@@H](CO)NC(=O)[C@@H](CO)NC(=O)[C@@H](CO)NC(=O)Cn2cc(C[C@H](NC(=O)CN3CCN(CC(=O)O)CCN(CC(=O)O)CCN(CC(=O)O)CC3)C(=O)N[C@H](CO)C(=O)N[C@H](CO)C(=O)N[C@H](CO)C(=O)N[C@@H](CCCCN)C(=O)N3CCC[C@H]3C(=O)N(C)[C@@H](CCCNC(=N)N)C(=O)N[C@@H](CCCNC(=N)N)C(=O)N3CCC[C@H]3C(=O)N[C@@H](Cc3c(C)cc(O)cc3C)C(=O)N[C@H](C(=O)N[C@@H](CC(C)C)C(=O)O)C(C)(C)C)nn2)NC(=O)[C@H](Cc2ccccc2)NC(=O)OCc2ccccc2)c(C)c1 | 1.4 % ID/g | 38.6 % ID/g | 0.89 % ID/g | 6.1 % ID/g | 0.53 % ID/g | 0.6 % ID/g | 26 % ID/g | 10 % ID/g | 7.8 % ID/g | 17 % ID/g | 5.5 % ID/g | 2.1 % ID/g | 62 % ID/g | 1.5 % ID/g | 0.8 % ID/g | 1.1 % ID/g | -2.1 | 0.2 | 17 | 2% | Ratio [20]: 0.09
2 | Cc1cc(O)cc(C)c1C[C@H](NC(=O)[C@@H]1CCCN1C(=O)[C@H](CCCNC(=N)N)NC(=O)[C@H](CCCNC(=N)N)N(C)C(=O)[C@@H]1CCCN1C(=O)[C@H](CCCCN)NC(=O)[C@@H](CO)NC(=O)[C@@H](CO)NC(=O)[C@@H](CO)NC(=O)[C@H](Cc1cn(CCNC(=O)[C@H](CCCNC(=N)N)NC(=O)[C@H](CC(C)C)NC(=O)C2OC2C(=O)O)nn1)NC(=O)CN1CCN(CC(=O)O)CCN(CC(=O)O)CCN(CC(=O)O)CC1)C(=O)N[C@H](C(=O)N[C@@H](CC(C)C)C(=O)O)C(C)(C)C (stereo partly drawn) | 0.14 % ID/g | 0.78 % ID/g | 0.19 % ID/g | 3.5 % ID/g | 0.09 % ID/g | 0.18 % ID/g | 0.73 % ID/g | 6.2 % ID/g | 6.4 % ID/g | 1.7 % ID/g | 3.2 % ID/g | 1.1 % ID/g | 80 % ID/g | 1.1 % ID/g | 0.21 % ID/g | 0.6 % ID/g | -3.69 | 8.4 | 36 | Not Active | Activity (Cathepsin B): Active; Ratio [20]: 0.09
3 | Cc1cc(O)cc(C)c1C[C@H](NC(=O)[C@@H]1CCCN1C(=O)[C@H](CCCNC(=N)N)NC(=O)[C@H](CCCNC(=N)N)N(C)C(=O)[C@@H]1CCCN1C(=O)[C@H](CCCCN)NC(=O)[C@@H](CO)NC(=O)[C@@H](CO)NC(=O)[C@@H](CO)NC(=O)[C@H](Cc1cn(CC(=O)N[C@H](CO)C(=O)N[C@H](CO)C(=O)N[C@H](CO)C(=O)NCC(=O)NCCCC[C@H](NC(=O)[C@H](Cc2ccccc2)NC(=O)OCc2ccccc2)C(=O)NCCc2ccccc2)nn1)NC(=O)CN1CCN(CC(=O)O)CCN(CC(=O)O)CCN(CC(=O)O)CC1)C(=O)N[C@H](C(=O)N[C@@H](CC(C)C)C(=O)O)C(C)(C)C | 1.1 % ID/g | 9.2 % ID/g | 0.84 % ID/g | 7.6 % ID/g | 0.44 % ID/g | 0.77 % ID/g | 8.3 % ID/g | 5.1 % ID/g | 8.4 % ID/g | 18 % ID/g | 5.6 % ID/g | 2.6 % ID/g | 55 % ID/g | 1.8 % ID/g | 0.51 % ID/g | 1 % ID/g |  |  |  |  | 
4 | Cc1cc(O)cc(C)c1C[C@H](NC(=O)[C@@H]1CCCN1C(=O)[C@H](CCCNC(=N)N)NC(=O)[C@H](CCCNC(=N)N)N(C)C(=O)[C@@H]1CCCN1C(=O)[C@H](CCCCN)NC(=O)[C@@H](CO)NC(=O)[C@@H](CO)NC(=O)[C@@H](CO)NC(=O)[C@H](Cc1cn(CCNC(=O)[C@H](CCCNC(=N)N)NC(=O)[C@H](CC(C)C)NC(=O)CCC(=O)O)nn1)NC(=O)CN1CCN(CC(=O)O)CCN(CC(=O)O)CCN(CC(=O)O)CC1)C(=O)N[C@H](C(=O)N[C@@H](CC(C)C)C(=O)O)C(C)(C)C | 0.13 % ID/g | 0.42 % ID/g | 0.12 % ID/g | 2.9 % ID/g | 0.04 % ID/g | 0.11 % ID/g | 0.4 % ID/g | 4.4 % ID/g | 5.6 % ID/g | 1.6 % ID/g | 1.9 % ID/g | 0.73 % ID/g | 39 % ID/g | 0.15 % ID/g | 0.08 % ID/g | 0.12 % ID/g | -3.71 |  |  | Not Active | Activity (Cathepsin B): inactive
